The record followed here is ChEMBL document CHEMBL4316610, “Synthesis and Biological Studies of (+)-Liquiditerpenoic Acid A (Abietopinoic Acid) and Representative Analogues: SAR Studies” (J Nat Prod, 2019).

Data set [1] concerns Leishmania amazonensis. Briefly: Antileishmanial activity against Leishmania amazonensis MHOM/Br/79/Mari promastigotes after 48 hrs by resazurin dye-based fluorometric analysis. Type of data set: functional, organism-based. In outline:
(§1)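 The IC50 is taken as the compound concentration giving a 50% reduction in parasites, reported with SD.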

Data set [2] can be described thus: Cytotoxicity against mouse J774 cells assessed as reduction in cell viability after 48 hrs by resazurin dye-based fluorometric analysis. An outline of the steps:
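The CC50 is taken as the concentration giving a 50% reduction in cell viability of treated cultures compared with untreated cells.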

The subject of data set [3] is Leishmania infantum. Briefly: Antileishmanial activity against Leishmania infantum MCAN/ES/96/BCN150 promastigotes after 48 hrs by resazurin dye-based fluorometric analysis. It counts as functional, organism-based. An outline of the steps: as §1
(In general: Resazurin is reduced to fluorescent resorufin, in cell work by metabolically active cells.)

Data set [4] can be described thus: Selectivity index, ratio of CC50 for mouse J774 cells to IC50 for Leishmania donovani MHOM/IN/80/DD8 promastigotes. Type of data set: toxicity. As to conditions: read-out: Ratio CC50/IC50; call rule not given here.
The nature of data set [5]: Selectivity index, ratio of CC50 for mouse J774 cells to IC50 for Leishmania infantum MCAN/ES/96/BCN150 promastigotes. The following applies: read-out: Ratio CC50/IC50. Type of data set: toxicity.
Data set [6] can be described thus: Selectivity index, ratio of CC50 for mouse J774 cells to IC50 for Leishmania guyanensis 141/93 promastigotes. It counts as toxicity. As to conditions: read-out: Ratio CC50/IC50.
Data set [7] deals with Leishmania guyanensis. Briefly: Antileishmanial activity against Leishmania guyanensis 141/93 promastigotes after 48 hrs by resazurin dye-based fluorometric analysis. Type of data set: functional, organism-based. An outline of the steps: as §1
Data set [8] relates to Leishmania donovani. Briefly: Antileishmanial activity against Leishmania donovani MHOM/IN/80/DD8 promastigotes after 48 hrs by resazurin dye-based fluorometric analysis. Type of data set: functional, organism-based. In outline: as §1
Data set [9] has as its target T1, GABA-A receptor; alpha-1/beta-2/gamma-2 (Homo sapiens) (UniProt P14867+P47870+P18507). Briefly: Modulation of recombinant wild type GABAA receptor alpha1beta2gamma2S (unknown origin) expressed in Xenopus laevis oocytes assessed as increase in GABA-evoked chloride current at 100 uM at -70 mV holding potential by two-microelectrode voltage clamp assay relative to control. Type of data set: cell-based. An outline of the steps: (§2)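 Two-microelectrode voltage clamp at -70 mV on Xenopus laevis oocytes expressing α1β2γ2S GABA-A receptors. GABA EC5 (4-5 μM), set individually for each oocyte, applied for 20 s alone, then co-applied with compound at 10 or 100 μM. Potentiation of GABA-evoked current is reported. Dehydroabietic acid served as positive control. Mean ± SEM from at least three oocytes and two oocyte batches.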

The nature of data set [10]: Selectivity index, ratio of CC50 for mouse J774 cells to IC50 for Leishmania amazonensis MHOM/Br/79/Mari promastigotes. The following applies: read-out: Ratio CC50/IC50. Type of data set: toxicity.
The target of data set [11] is T1, GABA-A receptor; alpha-1/beta-2/gamma-2 (Homo sapiens). Briefly: Modulation of recombinant wild type GABAA receptor alpha1beta2gamma2S (unknown origin) expressed in Xenopus laevis oocytes assessed as increase in GABA-evoked chloride current at 10 uM at -70 mV holding potential by two-microelectrode voltage clamp assay relative to control. It counts as cell-based. In outline:
as §2

For data set [12], the system named is SW1573. The data set can be described thus: Antiproliferative activity against human SW1573 cells after 48 hrs by SRB assay. It counts as functional. As to conditions: SW1573, 48 h. In general terms: Sulforhodamine B stains cellular protein and so reports cell mass.
Data set [13] relates to HeLa. The data set can be described thus: Antiproliferative activity against human HeLa cells after 48 hrs by SRB assay. It counts as functional.
The subject of data set [14] is WiDr. The data set can be described thus: Antiproliferative activity against human WiDr cells after 48 hrs by SRB assay. It counts as functional.
For data set [15], the system named is HBL-100. The data set can be described thus: Antiproliferative activity against human HBL100 cells after 48 hrs by SRB assay. Type of data set: functional. As to conditions: HBL-100, 48 h.
Data set [16] concerns T47D. Briefly: Antiproliferative activity against human T47D cells after 48 hrs by SRB assay. Type of data set: functional.
Data set [17] concerns A549. The data set can be described thus: Antiproliferative activity against human A549 cells after 48 hrs by SRB assay. Type of data set: functional. As to conditions: A549, 48 h.
Where [18] appears, read: Leishmania amazonensis, MHOM/Br/79/Mari, 48 h, read-out: IC50.
[19] abbreviates: Leishmania infantum, MCAN/ES/96/BCN150, 48 h, read-out: IC50.
[20] abbreviates: Leishmania guyanensis, 141/93, 48 h, read-out: IC50.
The mark [21] stands for this setting: Leishmania donovani, MHOM/IN/80/DD8, 48 h, read-out: IC50.
Setting [22] is: Leishmania donovani, MHOM/IN/80/DD8, 48 h, read-out: log(1/IC50) (converted).

`CC(C)c1cc2c(cc1O)[C@@]1(C)CCC[C@@](C)(CO)[C@@H]1CC2=O`: the IC50 in data set [1] (setting [18]) is 10.2 µM; in [3] (setting [19]), 9.7 µM; in [7] (setting [20]) it was 16.5 µM; in data set [8] (setting [21]), 19.7 µM; in data set [8] (setting [22]), 19.7 µM. Besides, the CC50 at 48 h in data set [2] was 14.4 µM. In addition, the selectivity ratio in [4] worked out at 0.7; in data set [5], 1.5; in data set [6], 0.9; in data set [10] it was 1.4. Moreover, the Activity in data set [9] was -30.3%; in data set [11] it was 4.5%.
With `CC(C)c1cc2c(cc1O)[C@@]1(C)CCC[C@@](C)(C(=O)O)[C@@H]1CC2`, the IC50 in data set [1] (setting [18]) was 54.1 µM; in data set [3] (setting [19]), 43.6 µM; in data set [7] (setting [20]) it was 71.4 µM; in data set [8] (setting [21]) it was 58.1 µM; in data set [8] (setting [22]) it was 58.1 µM. Also, the CC50 at 48 h in [2] worked out at 85.8 µM. The selectivity ratio in data set [4] is 1.5; in [5] it was 2; in data set [6], 1.2; in data set [10], 1.6. In addition, the results for the Activity in data set [9] and in data set [11] were 12.1% and 8.9%, respectively.
Regarding `COc1cc([C@@H]2c3cc4c(cc3[C@@H](O[C@@H]3O[C@@H]5CO[C@@H](C)O[C@H]5[C@H](O)[C@H]3O)[C@H]3COC(=O)[C@H]23)OCO4)cc(OC)c1O` [ETOPOSIDE], the GI50 in data set [12] was determined as 15 µM; in data set [13] it was 3.3 µM; in [14] it was 23 µM; in [15], 1.4 µM; in data set [16], 22 µM; in [17] it was 1.5 µM.
Take `CCCCCCCCCCCCCCCCOP(=O)([O-])OCC[N+](C)(C)C` [MILTEFOSINE]: the selectivity ratio in data set [4] was 909; in [5] it was 40.1; in [6] it was 7.5; in data set [10], 2.9.
As for `CC(C)c1cc2c(cc1O)[C@@]1(C)CCC[C@@](C)(C(=O)O)[C@@H]1CC2=O`, the IC50 entry in data set [1], in [3], in data set [7] and in data set [8] was “Not Active” each time. In data set [2], the CC50 at 48 h was 219 µM. For the same molecule, the Activity in [9] was -21.1%; in data set [11], -2%.
Take `CC(C)c1cc2c(cc1O)[C@@]1(C)CCC[C@@](C)(CO)[C@@H]1CC2` [18-HYDROXYFERRUGINOL]: the IC50 in [1] (setting [18]) was 7.7 µM; in data set [3] (setting [19]) it was 0.7 µM; in [7] (setting [20]), 12.5 µM; in [8] (setting [21]), 13.9 µM; in [8] (setting [22]), 13.9 µM. In data set [2], the CC50 at 48 h is 23.4 µM. For the same molecule, the selectivity ratio in data set [4] was 1.7; in data set [5], 33.4; in data set [6], 1.9; in data set [10], 3. Besides, the values for the Activity in data set [9] and in data set [11] were 154% and 29.3%, respectively.
With `COC(=O)[C@]1(C)CCC[C@]2(C)c3cc(O)c(C(C)C)cc3C(=O)C[C@@H]12`, the CC50 at 48 h in [2] is 154 µM. For the same molecule, the figures for the Activity in data set [9] and in [11] were 242% and 37.4%, respectively.
With `COC(=O)[C@]1(C)CCC[C@]2(C)c3cc(O)c(C(C)C)cc3CC[C@@H]12`, the IC50 in [1] (setting [18]) is 3.9 µM; in data set [3] (setting [19]), 5 µM; in data set [7] (setting [20]) it was 5.9 µM; in data set [8] (setting [21]), 9.21 µM; in data set [8] (setting [22]), 9.21 µM. Besides, the GI50 in [12] amounted to 11 µM; in [13], 5.8 µM; in data set [14], 23 µM; in [15], 9.7 µM; in data set [16], 19 µM; in [17], 9.4 µM. In addition, the CC50 at 48 h in [2] amounted to 34.2 µM. For the same molecule, the selectivity ratio turned out to be 3.7 in [4], 6.8 in data set [5], 5.8 in data set [6] and 8.7 in [10]. Moreover, the Activity in [9] was 378%; in data set [11], 23.7%.

Broadly, the CC50 is the concentration at which the toxic effect on the cells reaches its halfway point. A word on the GI50: it is the concentration giving 50% growth inhibition.
